How the values were obtained:
Format in all cases: functional
MDA-MB-231 = test: Growth inhibition of human MDA-MB-231 cells assessed as growth percentage at 10 uM incubated for 48 hrs by sulforhodamine B assay relative to control; settings: MDA-MB-231, 48 h, read-out: Activity
How it was run: (§1)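 NCI-60 one-dose screen. Cells in RPMI 1640 with 5% FBS and 2 mM L-glutamine, seeded at 5,000–40,000 cells/well according to doubling time, and preincubated overnight at 37 °C, 5% CO2. A time-zero plate was TCA-fixed at drug addition. Compound from DMSO stock, final 10 µM, 48 h; DMSO vehicle controls. Fixation with TCA, 10% final (16% for suspension cells). SRB stain, Tris solubilization, A515. Result given as % growth versus untreated cells.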

A549 = test: Growth inhibition of human A549/ATCC cells assessed as growth percentage at 10 uM incubated for 48 hrs by sulforhodamine B assay relative to control; settings: A549, 48 h, read-out: Activity
How it was run: (§2)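 NCI-60 one-dose screen: cells in RPMI 1640 with 5% FBS and 2 mM L-glutamine, plated at 5,000–40,000 cells/well and preincubated 24 h at 37 °C, 5% CO2. Compound is added from a DMSO stock to a final 10 µM and incubated 48 h. Cells are TCA-fixed and stained with sulforhodamine B, read at 515 nm. Output is % growth versus untreated control, with a time-zero plate.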

HOP-92 = test: Growth inhibition of human HOP92 cells assessed as growth percentage at 10 uM incubated for 48 hrs by sulforhodamine B assay relative to control; settings: HOP-92, 48 h, read-out: Activity; how it was run: as §1
A498 = test: Growth inhibition of human A498 cells assessed as growth percentage at 10 uM incubated for 48 hrs by sulforhodamine B assay relative to control; settings: A498, 48 h, read-out: Activity; how it was run: as §2
SNB-75 = test: Growth inhibition of human SNB75 cells assessed as growth percentage at 10 uM incubated for 48 hrs by sulforhodamine B assay relative to control; settings: SNB-75, 48 h, read-out: Activity
How it was run: (§3)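 NCI-60 single-dose screen. Cells were grown in RPMI 1640 with 5% FBS and 2 mM L-glutamine and plated at 5,000–40,000 cells/well. After an overnight preincubation at 37 °C in 5% CO2, compound was added at a final 10 µM from a DMSO stock, with DMSO/PBS controls. After 48 h, cells were TCA-fixed and stained with 0.4% SRB, and absorbance was read at 515 nm. Growth is given as a percentage of untreated control.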

KM12 = test: Growth inhibition of human KM12 cells assessed as growth percentage at 10 uM incubated for 48 hrs by sulforhodamine B assay relative to control; settings: KM12, 48 h, read-out: Activity; how it was run: as §1
LOX IMVI = test: Growth inhibition of human LOXIMVI cells assessed as growth percentage at 10 uM incubated for 48 hrs by sulforhodamine B assay relative to control; settings: read-out: Activity; how it was run: as §1
RPMI-8226 = test: Growth inhibition of human RPMI8226 cells assessed as growth percentage at 10 uM incubated for 48 hrs by sulforhodamine B assay relative to control; settings: RPMI-8226, 48 h, read-out: Activity; how it was run: as §3
CCRF-CEM = test: Growth inhibition of human CCRF-CEM cells assessed as growth percentage at 10 uM incubated for 48 hrs by sulforhodamine B assay relative to control; settings: read-out: Activity; how it was run: as §2
BT-549 = test: Growth inhibition of human BT549 cells assessed as growth percentage at 10 uM incubated for 48 hrs by sulforhodamine B assay relative to control; settings: BT-549, 48 h, read-out: Activity; how it was run: as §2
HT-29 = test: Growth inhibition of human HT-29 cells assessed as growth percentage at 10 uM incubated for 48 hrs by sulforhodamine B assay relative to control; settings: HT-29, 48 h, read-out: Activity; how it was run: as §1
MDA-MB-468 = test: Growth inhibition of human MDA-MB-468 cells assessed as growth percentage at 10 uM incubated for 48 hrs by sulforhodamine B assay relative to control; settings: MDA-MB-468, 48 h, read-out: Activity; how it was run: as §1
OVCAR-5 = test: Growth inhibition of human OVCAR5 cells assessed as growth percentage at 10 uM incubated for 48 hrs by sulforhodamine B assay relative to control; settings: OVCAR-5, 48 h, read-out: Activity; how it was run: as §3
MOLT-4 = test: Growth inhibition of human MOLT4 cells assessed as growth percentage at 10 uM incubated for 48 hrs by sulforhodamine B assay relative to control; settings: MOLT-4, 48 h, read-out: Activity; how it was run: as §1
MCF7 = test: Growth inhibition of human MCF7 cells assessed as growth percentage at 10 uM incubated for 48 hrs by sulforhodamine B assay relative to control; settings: MCF7, 48 h, read-out: Activity; how it was run: as §1
SK-MEL-2 = test: Growth inhibition of human SK-MEL-2 cells assessed as growth percentage at 10 uM incubated for 48 hrs by sulforhodamine B assay relative to control; settings: SK-MEL-2, 48 h, read-out: Activity; how it was run: as §3
SW-620 = test: Growth inhibition of human SW620 cells assessed as growth percentage at 10 uM incubated for 48 hrs by sulforhodamine B assay relative to control; settings: SW-620, 48 h, read-out: Activity; how it was run: as §3
Malme-3M = test: Growth inhibition of human MALME-3M cells assessed as growth percentage at 10 uM incubated for 48 hrs by sulforhodamine B assay relative to control; settings: read-out: Activity; how it was run: as §1
Hs-578T = test: Growth inhibition of human Hs 578T cells assessed as growth percentage at 10 uM incubated for 48 hrs by sulforhodamine B assay relative to control; settings: read-out: Activity; how it was run: as §1
HCT-116 = test: Growth inhibition of human HCT116 cells assessed as growth percentage at 10 uM incubated for 48 hrs by sulforhodamine B assay relative to control; settings: HCT-116, 48 h, read-out: Activity; how it was run: as §2
SNB-19 = test: Growth inhibition of human SNB19 cells assessed as growth percentage at 10 uM incubated for 48 hrs by sulforhodamine B assay relative to control; settings: SNB-19, 48 h, read-out: Activity; how it was run: as §3
HCT-15 = test: Growth inhibition of human HCT15 cells assessed as growth percentage at 10 uM incubated for 48 hrs by sulforhodamine B assay relative to control; settings: HCT-15, 48 h, read-out: Activity; how it was run: as §2
TK-10 = test: Growth inhibition of human TK10 cells assessed as growth percentage at 10 uM incubated for 48 hrs by sulforhodamine B assay relative to control; settings: TK-10, 48 h, read-out: Activity; how it was run: as §3
T47D = test: Growth inhibition of human T47D cells assessed as growth percentage at 10 uM incubated for 48 hrs by sulforhodamine B assay relative to control; settings: read-out: Activity; how it was run: as §3
HOP-62 = test: Growth inhibition of human HOP62 cells assessed as growth percentage at 10 uM incubated for 48 hrs by sulforhodamine B assay relative to control; settings: HOP-62, 48 h, read-out: Activity; how it was run: as §1
COLO 205 = test: Growth inhibition of human COLO205 cells assessed as growth percentage at 10 uM incubated for 48 hrs by sulforhodamine B assay relative to control; settings: COLO 205, 48 h, read-out: Activity; how it was run: as §2

| Compound | growth at 10 µM (MDA-MB-231) | growth at 10 µM (A549) | growth at 10 µM (HOP-92) | growth at 10 µM (A498) | growth at 10 µM (SNB-75) | growth at 10 µM (KM12) | growth at 10 µM (LOX IMVI) | growth at 10 µM (RPMI-8226) | growth at 10 µM (CCRF-CEM) | growth at 10 µM (BT-549) | growth at 10 µM (HT-29) | growth at 10 µM (MDA-MB-468) | growth at 10 µM (OVCAR-5) | growth at 10 µM (MOLT-4) | growth at 10 µM (MCF7) | growth at 10 µM (SK-MEL-2) | growth at 10 µM (SW-620) | growth at 10 µM (Malme-3M) | growth at 10 µM (Hs-578T) | growth at 10 µM (HCT-116) | other results |
| --- | --- | --- | --- | --- | --- | --- | --- | --- | --- | --- | --- | --- | --- | --- | --- | --- | --- | --- | --- | --- | --- |
| CC(=O)C1=C(C)NC(=O)NC1c1ccc2c(c1)OCO2 (racemic) | 102% | 103% | 102% | 120% | 94.1% | 110% | 96.4% | 103% | 98.5% | 112% | 104% | 105% | 102% | 103% | 96.9% | 110% | 104% | 104% | 111% | 108% | growth at 10 µM (SNB-19): 95.4%; growth at 10 µM (HCT-15): 106%; growth at 10 µM (TK-10): 103%; growth at 10 µM (T47D): 91.8%; growth at 10 µM (HOP-62): 103%; growth at 10 µM (COLO 205): 104% |
| CC1=C(C(=O)c2ccccc2)C(c2ccc3c(c2)OCO3)NC(=S)N1 (racemic) | 79.1% | 40.3% | 92.3% | -12.5% | -1.4% | 20% | 36.2% | 44% | 41.2% | 50.6% | 18.5% | 54.3% | 72.5% | 36.6% | 22% | 60.5% | 24.2% | 54.5% | 23.4% | 20.1% | growth at 10 µM (SNB-19): 63.8%; growth at 10 µM (HCT-15): 33.7%; growth at 10 µM (TK-10): 66%; growth at 10 µM (T47D): 67.9%; growth at 10 µM (HOP-62): 51.8%; growth at 10 µM (COLO 205): 47.6% |
| CC(=O)C1=C(C)NC(=S)NC1c1ccc2c(c1)OCO2 (racemic) | 104% | 105% | 92.5% | 115% | 90.1% | 109% | 98.7% | 105% | 101% | 108% | 106% | 113% | 101% | 98.8% | 103% | 106% | 106% | 108% | 101% | 104% | growth at 10 µM (SNB-19): 98.9%; growth at 10 µM (HCT-15): 108%; growth at 10 µM (TK-10): 97.6%; growth at 10 µM (T47D): 96.2%; growth at 10 µM (HOP-62): 104%; growth at 10 µM (COLO 205): 109% |
| O=C1C2=C(NC(=S)NC2c2ccc3c(c2)OCO3)c2ccccc21 (racemic) | 104% | 107% | 95% | 109% | 81% | 109% | 99.2% | 103% | 108% | 101% | 108% | 108% | 106% | 104% | 96.8% | 105% | 95.2% | 106% | 96.8% | 110% | growth at 10 µM (SNB-19): 100%; growth at 10 µM (HCT-15): 105%; growth at 10 µM (TK-10): 102%; growth at 10 µM (T47D): 99%; growth at 10 µM (HOP-62): 104%; growth at 10 µM (COLO 205): 113% |
| COCCOC(=O)C1=C(C)NC(=O)NC1c1ccc2c(c1)OCO2 (racemic) | 98.8% | 101% | 112% | 87% | 89.6% | 102% | 98.6% | 101% | 99% | 106% | 102% | 106% | 101% | 101% | 96.8% | 104% | 97% | 99.8% | 103% | 107% | growth at 10 µM (SNB-19): 95.6%; growth at 10 µM (HCT-15): 101%; growth at 10 µM (TK-10): 100%; growth at 10 µM (T47D): 98.4%; growth at 10 µM (HOP-62): 108%; growth at 10 µM (COLO 205): 102% |
| CC1=C(C(=O)OCc2ccccc2)C(c2ccc3c(c2)OCO3)NC(=O)N1 (racemic) | 104% | 106% | 92.3% | 105% | 96% | 105% | 97.9% | 89.1% | 103% | 80.2% | 109% | 92% | 106% | 104% | 101% | 101% | 109% | 101% | 98.1% | 88.3% | growth at 10 µM (SNB-19): 96.1%; growth at 10 µM (HCT-15): 98.1%; growth at 10 µM (TK-10): 101%; growth at 10 µM (T47D): 89.2%; growth at 10 µM (HOP-62): 114%; growth at 10 µM (COLO 205): 116% |
| CC(=O)N1C(=S)NC(C)=C(C(=O)OC(C)C)C1c1ccc2c(c1)OCO2 (racemic) | 88.9% | 99.4% | 78.1% | 114% | 97.2% | 99.7% | 98.8% | 73.9% | 81.5% | 99.3% | 105% | 104% | 107% | 95.2% | 97.2% | 110% | 102% | 98.4% | 98% | 93.8% | growth at 10 µM (SNB-19): 98.1%; growth at 10 µM (HCT-15): 99.3%; growth at 10 µM (TK-10): 103%; growth at 10 µM (T47D): 70.4%; growth at 10 µM (HOP-62): 88.5%; growth at 10 µM (COLO 205): 99.5% |

Source: ChEMBL document CHEMBL4406880, “Design, synthesis, and bioactivity of dihydropyrimidine derivatives as kinesin spindle protein inhibitors” (Bioorg Med Chem, 2019)
